Measurements published in ChEMBL document CHEMBL5705905, “Pharmacological targeting of kinases MST1 and MST2 augments tissue repair and regeneration” (Sci Transl Med, 2016).
Active and inactive are the calls of the source. The rule behind the calls is not given here.

How the values were obtained:
[1] = target: T1, Serine/threonine-protein kinase 4 (Homo sapiens, UniProt Q13043); assay: Inhibition of recombinant His-tagged full-length MST1 (unknown origin) expressing in Escherichia coli assessed as MOB1a phosphorylation level incubated for 30 min in the presence of 30 uM ATP by immunoblot analysis
T1 sequence (Q13043 whole entry): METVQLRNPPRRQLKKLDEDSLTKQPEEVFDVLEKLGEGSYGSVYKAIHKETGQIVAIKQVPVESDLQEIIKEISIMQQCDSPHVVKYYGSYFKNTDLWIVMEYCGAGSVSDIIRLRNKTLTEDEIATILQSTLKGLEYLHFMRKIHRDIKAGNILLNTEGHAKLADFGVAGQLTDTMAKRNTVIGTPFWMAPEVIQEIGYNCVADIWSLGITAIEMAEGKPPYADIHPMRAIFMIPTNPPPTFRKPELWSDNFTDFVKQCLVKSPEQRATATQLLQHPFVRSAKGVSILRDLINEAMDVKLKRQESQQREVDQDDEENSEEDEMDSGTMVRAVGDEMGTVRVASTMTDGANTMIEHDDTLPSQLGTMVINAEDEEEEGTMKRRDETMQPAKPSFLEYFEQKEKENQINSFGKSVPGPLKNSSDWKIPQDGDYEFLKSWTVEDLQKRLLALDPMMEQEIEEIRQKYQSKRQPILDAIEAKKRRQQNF

[2] = target: Mitogen-activated protein kinase kinase kinase 14 (Homo sapiens) (UniProt Q99558); assay: Inhibition of NIK (unknown origin) assessed as remaining activity at 1 uM by Kinome scan method relative to control
Mitogen-activated protein kinase kinase kinase 14 (Homo sapiens), sequence (Q99558 whole entry, looked up): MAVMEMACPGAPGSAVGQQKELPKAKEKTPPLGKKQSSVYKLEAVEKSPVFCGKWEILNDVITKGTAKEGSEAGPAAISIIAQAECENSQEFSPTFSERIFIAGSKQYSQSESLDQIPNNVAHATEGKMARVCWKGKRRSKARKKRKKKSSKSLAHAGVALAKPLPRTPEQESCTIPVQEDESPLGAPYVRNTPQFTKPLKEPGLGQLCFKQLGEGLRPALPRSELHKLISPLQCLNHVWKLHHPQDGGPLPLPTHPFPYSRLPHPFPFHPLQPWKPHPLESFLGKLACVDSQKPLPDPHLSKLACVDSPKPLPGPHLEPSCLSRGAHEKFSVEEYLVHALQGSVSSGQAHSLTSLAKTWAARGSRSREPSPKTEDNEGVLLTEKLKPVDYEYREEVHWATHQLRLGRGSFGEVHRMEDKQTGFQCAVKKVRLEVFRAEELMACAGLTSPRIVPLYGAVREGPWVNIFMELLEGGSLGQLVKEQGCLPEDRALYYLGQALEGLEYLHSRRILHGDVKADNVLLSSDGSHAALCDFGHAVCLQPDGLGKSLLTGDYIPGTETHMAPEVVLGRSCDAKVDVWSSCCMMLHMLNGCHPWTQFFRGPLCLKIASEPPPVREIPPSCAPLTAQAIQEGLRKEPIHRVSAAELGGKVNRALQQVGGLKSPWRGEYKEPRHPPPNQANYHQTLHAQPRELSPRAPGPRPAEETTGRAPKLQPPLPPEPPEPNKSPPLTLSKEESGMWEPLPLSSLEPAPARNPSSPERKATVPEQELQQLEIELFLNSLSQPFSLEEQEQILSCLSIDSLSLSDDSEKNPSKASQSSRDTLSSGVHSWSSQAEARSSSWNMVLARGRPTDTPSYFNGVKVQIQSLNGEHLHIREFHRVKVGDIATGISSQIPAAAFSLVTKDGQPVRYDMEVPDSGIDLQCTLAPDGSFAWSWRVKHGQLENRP

[3] = tested on: Epidermal growth factor receptor (Homo sapiens), P00533 [T790M]; assay: Inhibition of EGFR T790M mutant (unknown origin) assessed as remaining activity at 1 uM by Kinome scan method relative to control
[4] = target: Mitogen-activated protein kinase 11 (Homo sapiens) (UniProt Q15759); assay: Inhibition of P38beta (unknown origin) assessed as remaining activity at 1 uM by Kinome scan method relative to control
Mitogen-activated protein kinase 11 (Homo sapiens), sequence (Q15759 whole entry): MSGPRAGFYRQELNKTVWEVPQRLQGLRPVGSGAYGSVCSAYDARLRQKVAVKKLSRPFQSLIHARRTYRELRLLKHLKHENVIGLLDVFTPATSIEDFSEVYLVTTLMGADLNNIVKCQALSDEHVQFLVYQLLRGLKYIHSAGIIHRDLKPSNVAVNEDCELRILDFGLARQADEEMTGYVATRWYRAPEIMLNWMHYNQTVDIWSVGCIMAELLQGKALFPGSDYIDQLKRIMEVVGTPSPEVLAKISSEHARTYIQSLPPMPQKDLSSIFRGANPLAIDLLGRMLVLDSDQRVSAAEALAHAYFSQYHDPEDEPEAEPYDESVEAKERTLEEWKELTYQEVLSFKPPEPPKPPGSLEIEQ

Mus musculus [5] = assay: Protection against human hepatocyte transplanted FRG mouse assessed as increase in FAH level at 1 mg/kg, ip administrated once a daily for 28 days by H&E staining based immunohistochemical analysis; assay type: functional, organism-based; details: Liver, time 28.0 day
[6] = tested on: Epidermal growth factor receptor (Homo sapiens), P00533 [L858R]; assay: Inhibition of EGFR L858R mutant (unknown origin) assessed as remaining activity at 1 uM by Kinome scan method relative to control
[7] = target: Homeodomain-interacting protein kinase 3 (Homo sapiens) (UniProt Q9H422); assay: Inhibition of HIPK3 (unknown origin) assessed as remaining activity at 1 uM by Kinome scan method relative to control
Homeodomain-interacting protein kinase 3 (Homo sapiens), sequence (Q9H422 whole entry, looked up): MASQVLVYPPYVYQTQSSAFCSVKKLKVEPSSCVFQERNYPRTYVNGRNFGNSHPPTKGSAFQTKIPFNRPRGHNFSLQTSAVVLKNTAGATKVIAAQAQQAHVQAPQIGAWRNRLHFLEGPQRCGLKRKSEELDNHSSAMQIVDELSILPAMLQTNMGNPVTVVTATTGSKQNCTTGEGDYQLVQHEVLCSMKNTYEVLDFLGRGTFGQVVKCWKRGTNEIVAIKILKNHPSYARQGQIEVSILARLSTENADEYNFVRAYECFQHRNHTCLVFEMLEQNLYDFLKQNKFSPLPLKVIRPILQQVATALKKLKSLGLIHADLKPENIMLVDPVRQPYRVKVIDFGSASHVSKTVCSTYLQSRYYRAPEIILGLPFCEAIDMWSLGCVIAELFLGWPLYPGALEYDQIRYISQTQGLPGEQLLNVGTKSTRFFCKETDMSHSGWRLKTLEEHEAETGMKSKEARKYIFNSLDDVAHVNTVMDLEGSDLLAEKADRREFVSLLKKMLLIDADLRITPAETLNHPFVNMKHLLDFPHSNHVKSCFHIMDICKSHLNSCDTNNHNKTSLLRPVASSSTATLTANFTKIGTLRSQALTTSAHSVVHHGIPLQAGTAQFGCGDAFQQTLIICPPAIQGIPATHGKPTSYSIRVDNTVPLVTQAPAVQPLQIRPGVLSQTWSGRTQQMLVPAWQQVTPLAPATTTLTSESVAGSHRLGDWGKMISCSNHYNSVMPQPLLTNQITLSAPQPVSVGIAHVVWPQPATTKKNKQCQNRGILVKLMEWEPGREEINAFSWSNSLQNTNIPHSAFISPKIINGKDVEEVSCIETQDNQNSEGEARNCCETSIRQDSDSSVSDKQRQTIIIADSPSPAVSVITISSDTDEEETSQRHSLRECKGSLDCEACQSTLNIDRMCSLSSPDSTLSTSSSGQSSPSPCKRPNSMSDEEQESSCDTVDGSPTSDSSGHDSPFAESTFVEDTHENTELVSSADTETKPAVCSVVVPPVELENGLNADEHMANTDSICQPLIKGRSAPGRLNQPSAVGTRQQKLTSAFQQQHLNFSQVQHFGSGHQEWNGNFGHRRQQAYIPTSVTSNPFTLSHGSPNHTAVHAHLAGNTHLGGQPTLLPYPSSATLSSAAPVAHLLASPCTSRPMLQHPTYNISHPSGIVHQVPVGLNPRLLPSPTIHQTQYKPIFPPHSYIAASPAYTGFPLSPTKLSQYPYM

[8] = target: TRAF2 and NCK-interacting protein kinase (Homo sapiens) (UniProt Q9UKE5); assay: Inhibition of TNIK (unknown origin) assessed as remaining activity at 1 uM by Kinome scan method relative to control
Aurora kinase B = Aurora kinase B (Homo sapiens, UniProt Q96GD4); assay: Inhibition of AURKB (unknown origin) in presence of ATP by enzymatic assay
Aurora kinase B, sequence (Q96GD4 whole entry): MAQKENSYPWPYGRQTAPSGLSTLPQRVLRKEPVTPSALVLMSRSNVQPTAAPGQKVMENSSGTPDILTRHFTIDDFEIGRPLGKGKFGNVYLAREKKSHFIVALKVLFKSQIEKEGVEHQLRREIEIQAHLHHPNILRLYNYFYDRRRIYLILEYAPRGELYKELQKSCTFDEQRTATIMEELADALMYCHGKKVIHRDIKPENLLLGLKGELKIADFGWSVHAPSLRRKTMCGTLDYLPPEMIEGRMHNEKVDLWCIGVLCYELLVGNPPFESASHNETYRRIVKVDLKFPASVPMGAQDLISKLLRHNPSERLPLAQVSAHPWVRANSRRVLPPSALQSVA

Mus musculus [9] = assay: Protection against APAP induced liver injury in mouse assessed as decrease in mortality rate at 1 mg/kg, ip administered at 2.5 hrs; assay type: functional, organism-based
[10] = Acute toxicity in mouse assessed as increase in liver/body weight ratio at 1 mg/kg,ip administrated once a daily for 3 weeks relative to control; assay type: organism-based; details: in vivo, 504 h
Summary of the method: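 Postnatal mice dosed from 10 days of age with vehicle or 1 mg/kg once per day for 21 days (3 weeks). Vehicle is 0.1% citric acid aqueous solution containing 20% Kolliphor HS 15. Liver sections stained with H&E and by IHC for CK19 and BrdU, with positive cells quantified (n = 3). Liver/body weight ratio recorded (n = 4). Values are means ± SD versus vehicle, Student's t test.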

[11] = target: BDNF/NT-3 growth factors receptor (Homo sapiens) (UniProt Q16620); assay: Inhibition of TRKB (unknown origin) assessed as remaining activity at 1 uM by Kinome scan method relative to control
BDNF/NT-3 growth factors receptor (Homo sapiens), sequence (Q16620 32-822 limits assumed): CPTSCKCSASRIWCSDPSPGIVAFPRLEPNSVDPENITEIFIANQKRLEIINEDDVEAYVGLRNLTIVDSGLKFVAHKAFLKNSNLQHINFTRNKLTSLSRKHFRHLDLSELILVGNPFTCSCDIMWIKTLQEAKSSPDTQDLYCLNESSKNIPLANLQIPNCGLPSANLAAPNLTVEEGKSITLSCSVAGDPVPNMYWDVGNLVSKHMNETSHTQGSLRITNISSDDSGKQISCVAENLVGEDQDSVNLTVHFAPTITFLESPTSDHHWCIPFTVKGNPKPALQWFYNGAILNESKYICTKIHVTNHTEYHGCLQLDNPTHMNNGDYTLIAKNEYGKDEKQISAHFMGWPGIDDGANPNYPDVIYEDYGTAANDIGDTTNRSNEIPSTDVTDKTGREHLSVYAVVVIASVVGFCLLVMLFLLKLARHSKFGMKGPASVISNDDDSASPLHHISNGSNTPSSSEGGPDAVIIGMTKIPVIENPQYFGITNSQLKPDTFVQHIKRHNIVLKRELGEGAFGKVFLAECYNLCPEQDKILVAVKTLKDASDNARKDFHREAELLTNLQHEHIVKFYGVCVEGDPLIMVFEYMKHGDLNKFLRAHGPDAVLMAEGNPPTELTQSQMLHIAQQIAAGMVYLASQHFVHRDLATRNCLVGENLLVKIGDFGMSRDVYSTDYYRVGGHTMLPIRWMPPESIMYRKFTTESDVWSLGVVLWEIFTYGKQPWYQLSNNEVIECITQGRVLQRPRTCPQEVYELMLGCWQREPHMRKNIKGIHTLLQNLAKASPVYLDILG

[12] = target: Serine/threonine-protein kinase TAO1 (Homo sapiens) (UniProt Q7L7X3); assay: Inhibition of TAOK1 (unknown origin) assessed as remaining activity at 1 uM by Kinome scan method relative to control
[13] = target: Dual specificity mitogen-activated protein kinase kinase 6 (Homo sapiens) (UniProt P52564); assay: Inhibition of MEK6 (unknown origin) assessed as remaining activity at 1 uM by Kinome scan method relative to control
Dual specificity mitogen-activated protein kinase kinase 6 (Homo sapiens), sequence (P52564 whole entry): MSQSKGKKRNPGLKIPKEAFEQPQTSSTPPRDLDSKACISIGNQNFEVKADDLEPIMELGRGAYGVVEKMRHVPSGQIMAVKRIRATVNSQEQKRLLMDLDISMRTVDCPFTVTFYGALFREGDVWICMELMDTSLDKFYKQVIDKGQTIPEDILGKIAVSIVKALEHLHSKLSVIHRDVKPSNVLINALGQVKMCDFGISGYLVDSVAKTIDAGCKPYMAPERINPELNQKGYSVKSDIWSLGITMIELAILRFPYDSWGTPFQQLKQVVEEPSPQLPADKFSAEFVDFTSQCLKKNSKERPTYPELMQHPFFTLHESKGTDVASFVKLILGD

[14] = Tmax in male Sprague-Dawley rat at 10 mg/kg, po measured for 24 hrs by LC-MS/MS analysis; assay type: ADME, organism-based; details: in vivo
[15] = target: SRSF protein kinase 1 (Homo sapiens) (UniProt Q96SB4); assay: Inhibition of SRPK1 (unknown origin) assessed as remaining activity at 1 uM by Kinome scan method relative to control
SRSF protein kinase 1 (Homo sapiens), sequence (Q96SB4 whole entry): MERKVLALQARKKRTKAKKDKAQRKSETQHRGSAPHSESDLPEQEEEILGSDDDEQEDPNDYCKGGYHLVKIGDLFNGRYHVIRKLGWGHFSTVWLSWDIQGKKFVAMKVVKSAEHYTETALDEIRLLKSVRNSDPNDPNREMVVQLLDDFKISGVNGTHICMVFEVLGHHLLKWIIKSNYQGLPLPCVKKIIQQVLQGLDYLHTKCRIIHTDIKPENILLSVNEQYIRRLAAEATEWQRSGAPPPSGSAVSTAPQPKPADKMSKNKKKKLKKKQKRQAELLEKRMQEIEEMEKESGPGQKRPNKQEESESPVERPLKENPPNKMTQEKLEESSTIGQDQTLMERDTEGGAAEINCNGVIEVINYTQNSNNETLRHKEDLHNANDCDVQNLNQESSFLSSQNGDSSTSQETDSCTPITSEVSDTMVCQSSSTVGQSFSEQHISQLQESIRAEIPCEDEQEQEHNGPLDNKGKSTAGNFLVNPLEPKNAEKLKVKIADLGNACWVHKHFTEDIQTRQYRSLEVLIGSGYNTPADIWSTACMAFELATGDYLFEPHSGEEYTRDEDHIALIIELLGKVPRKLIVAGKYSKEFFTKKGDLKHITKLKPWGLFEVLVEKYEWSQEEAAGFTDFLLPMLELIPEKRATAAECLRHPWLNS

[16] = tested on: Receptor-type tyrosine-protein kinase FLT3 (Homo sapiens), P36888 [D835H]; assay: Inhibition of FLT3 D835H mutant (unknown origin) assessed as remaining activity at 1 uM by Kinome scan method relative to control

Compound `CN1C(=O)c2sccc2N(C)c2nc(Nc3ccc(S(N)(=O)=O)cc3)ncc21` has an IC50 [1] of 378 nM, an Activity [2] of 58% and an Activity [3] of 92%. For the same compound, the Activity [4] was 83%, the Activity (Mus musculus [5]) was “Active” and the Activity [6] was 100%. For the same compound, the Activity [7] was 100%, the Activity [8] was 71% and the IC50 (Aurora kinase B) was 19.1 nM. The Activity (Mus musculus [9]) was “Active”, the Activity [10] was 15% and the Activity [11] was 35%. For the same compound, the Activity [12] was 2.6%, the Activity [13] was 100% and the Tmax [14] was 3 h. For the same compound, the Activity [15] was 65% and the Activity [16] was 67%.
